Activity calls are given as the source filed them. The rule behind the calls is not given here.
What was measured:
[1] = tested on: NUGC-3; assay: Growth inhibition of human NUGC3 cells by SRB assay; format: functional
[2] = biological target: Rho-related GTP-binding protein RhoB (Homo sapiens) (UniProt P62745); assay: Transactivation of RhoB (unknown origin) transfected in human HeLa cells at 5 uM by dual luciferase reporter gene assay; format: cell-based
Method in brief: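 HeLa cells at 75–90% confluency were transiently cotransfected with a pGL2-RhoB-firefly luciferase promoter construct, then exposed to compounds. RhoB promoter activation was read as luciferase activity with a dual-luciferase reporter system. NSC126188 and perifosine, each at the same concentration as the compounds, served as positive controls.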

[3] = tested on: NCI-H23; assay: Growth inhibition of human NCI-H23 cells by SRB assay; format: functional
[4] = tested on: HCT-15; assay: Growth inhibition of human HCT15 cells by SRB assay; format: functional
[5] = tested on: ACHN; assay: Growth inhibition of human ACHN cells by SRB assay; format: functional
[6] = tested on: MDA-MB-231; assay: Growth inhibition of human MDA-MB-231 cells by SRB assay; format: functional
[7] = tested on: PC-3; assay: Growth inhibition of human PC3 cells by SRB assay; format: functional

Chain of Rho-related GTP-binding protein RhoB (Homo sapiens) (P62745 whole entry): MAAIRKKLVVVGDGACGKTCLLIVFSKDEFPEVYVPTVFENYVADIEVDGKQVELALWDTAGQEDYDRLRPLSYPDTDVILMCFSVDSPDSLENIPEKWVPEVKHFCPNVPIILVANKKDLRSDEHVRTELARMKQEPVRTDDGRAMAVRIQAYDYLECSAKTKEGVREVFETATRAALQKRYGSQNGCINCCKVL

Row | Compound | Activity [2] | GI50 [3] | GI50 [4] | GI50 [5] | GI50 [6] | GI50 [7] | GI50 [1]
1 | CCCCCCCCCCCCCC(=O)N1CCC[N+](C)(Cc2ccccc2)CC1 (stereo not given) | Active | 1.07 µM | inactive | 1 µM | 1.16 µM | 0.45 µM | 0.31 µM
2 | CCCCCCCCCCCCCC(=O)N1CCC[N+](C)(Cc2ccc(F)cc2)CC1 (stereo not given) |  | 1.48 µM | inactive | 1.1 µM | 1.48 µM | 0.45 µM | 0.94 µM
3 | CCCCCCCCCCCCCCS(=O)(=O)Nc1ccc([N+](C)(C)C)cc1 |  | 0.73 µM | 3.38 µM | inactive | 4.54 µM | 0.9 µM | 1.74 µM
4 | CCCCCCCCCCCCCC(=O)Nc1ccc([N+](C)(C)C)cc1 |  | 4.14 µM | 1.36 µM | 4.54 µM | 3.56 µM | 0.54 µM | 0.74 µM
5 | CCCCCCCCCCCCCCCC(=O)Nc1ccc([N+](C)(C)C)cc1 |  | 1.8 µM | 2.37 µM | 3.15 µM | 2.83 µM | 0.79 µM | 0.7 µM
6 | CCCCCCCCCCCCCCCCCCCC(=O)Nc1ccc([N+](C)(C)C)cc1 |  | 1.93 µM | 3.02 µM | 1.76 µM | 3.68 µM | 1.63 µM | 1.28 µM
7 | CCCCCCCCCCCCCCCCCC(=O)Nc1ccc([N+](C)(C)C)cc1 |  | 3.29 µM | 1.22 µM | 1.87 µM | 4.34 µM | 1.2 µM | 0.41 µM
8 | CCCCCCCCCCCCS(=O)(=O)Nc1ccc([N+](C)(C)C)cc1 |  | 3.94 µM | inactive | 4.5 µM | inactive | 1.02 µM | 1.21 µM
9 | CCCCCCCCCCCCCCCC(=O)N1CCC[N+](C)(Cc2cccc(OC(F)(F)F)c2)CC1 (stereo not given) |  | 1.45 µM | inactive | 1.93 µM | 1.34 µM | 0.63 µM | 0.87 µM
10 | CCCCCCCCCCCCCC(=O)N1CCC[N+](C)(Cc2cccc([N+](=O)[O-])c2)CC1 (stereo not given) | Active | 0.89 µM | inactive | 0.82 µM | 0.71 µM | 0.18 µM | 0.46 µM

Continued, in another order:

Row | Activity [2] | GI50 [3] | GI50 [4] | GI50 [5] | GI50 [6] | GI50 [7] | Compound | GI50 [1]
11 | Active | 0.28 µM | inactive | 0.44 µM | 0.45 µM | 0.18 µM | C=CC[N+]1(C)CCCN(C(=O)CCCCCCCCCCCCC)CC1 (stereo not given) | 0.26 µM
12 | Active | 3.84 µM | 0.99 µM | 2.78 µM | 2.22 µM | inactive | CCCCCCCCCCCCCCCCCCCC(=O)N1CCC[N+](C)(C)CC1 | 0.36 µM
13 | Active | 1.36 µM | 1.7 µM | 0.49 µM | 0.98 µM | 0.36 µM | CCCCCCCCCCCCCC(=O)N1CCC[N+](C)(C)CC1 | 0.08 µM
14 |  |  |  |  |  | 0.44 µM | CCCCCCCCCCCCCCCCCCOP(=O)([O-])OC1CC[N+](C)(C)CC1 [PERIFOSINE] | 0.54 µM
15 | Active | 3.4 µM | 0.77 µM | 2.01 µM | 0.59 µM | 0.4 µM | CCCCCCCCCCCCCCCCS(=O)(=O)N1CCC[N+](C)(C)CC1 | 0.38 µM
16 | Active | 0.8 µM | 0.38 µM | 1.33 µM | 0.83 µM | 0.62 µM | CCCCCCCCCCCCCCS(=O)(=O)N1CCC[N+](C)(C)CC1 | 0.25 µM
17 | Active | 1.18 µM | 1.86 µM | 1.61 µM | 0.68 µM | 0.27 µM | CCCCCCCCCCCCCC(=O)N1CCC[N+](C)(CC)CC1 (stereo not given) | 0.22 µM
18 |  | 1.16 µM | 0.4 µM | 0.57 µM | 0.67 µM | 0.24 µM | CCCCCCCCCCCCCCCCCC(=O)N1CCC[N+](C)(C)CC1 | 0.26 µM
19 | Active | 0.96 µM | 0.96 µM | 1.16 µM | 0.84 µM | 0.38 µM | CCCCCCCCCCCCS(=O)(=O)N1CCC[N+](C)(C)CC1 | 0.24 µM
20 | Active | 2.38 µM | 0.93 µM | 0.4 µM | 0.94 µM | 0.4 µM | CCCCCCCCCCCCCCCC(=O)N1CCC[N+](C)(C)CC1 | 0.21 µM
21 | Active |  | 0.58 µM |  |  | 0.48 µM | CCCCCCCCCCCCCCCC(=O)N1CC[N+](C)(C)CC1 | 0.29 µM

— ChEMBL document CHEMBL2311522, “Design, synthesis and biological evaluation of novel aliphatic amido/sulfonamido-quaternary ammonium salts as antitumor agents” (2013)
